NALP1 inh = blocks the NALP1 inflammasome reconstituted in yeast | AID 2071 | inhibition, % at 10 µM | actives 0.61% (n = 280,000) | S. cerevisiae NALP1/ASC/caspase-1 growth, X-gal OD620, 72 h; in the data active = inhibition mostly above about 24%, no sharp cut-off; inactive = mostly below about 32%
T cruzi repl = T. cruzi replication inhibition | inhibition, % (concentration not given with the values) | T. cruzi beta-gal in NIH3T3, luminescence, 90 h | actives 1.4% (n = 300,000);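 active = mean inhibition across valid replicates above about 55%, limit read from the data; inconclusive = mean below that limit but half or more replicates reach it; inactive = mean below it, under half of replicates reach it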;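 also: signal also drops with host cell toxicity which is not excluded here; 0% = plate median of DMSO wells and 100% = zero luminescence signal; higher percent means less beta-gal luminescence so fewer parasites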
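Test system: β-gal T. cruzi (Tulahuen C4) inside NIH/3T3 cells / Quantity: 5,000 cells/well / Measured by: luminescence from GalScreen with 0.05% NP40, read after 60 min / Medium: DMEM plus 2% FBS / Measure: parasite load inhibition, % / Reagent: Tulahuen C4 trypomastigotes, 5000/well / Schedule: co-culture of at least 90 h after 3 h attachment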
NALP3 yeast inh = inhibitors of NALP3 inflammasome in yeast; Yeast reconstituted NLRP3/ASC/caspase-1, beta-gal luminescence, 24 h; inhibition, % at 10 µM; actives 0.39% (n = 330,000);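 active = inhibition of 50% or more; inactive = inhibition below 50%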;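 also: plate controls were induced DMSO wells for no effect and uninduced yeast grown without galactose for full effect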
L major viab = Leishmania major promastigote growth inhibition. AID 1063. Leishmania major promastigotes, resazurin fluorescence viability. inhibition, % at 10 µM. actives 9% (n = 200,000); in the data active = inhibition above about 50%;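 also: promastigotes grown with compound for 44 hours at 28 °C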
Calb FLC = C. albicans growth modulation with fluconazole | C. albicans CaCi-2 + fluconazole, Alamar Blue growth, 48 h | growth inhibition, % (test concentration not listed) | actives 0.57% (n = 300,000) | AID 1979;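 active = growth inhibition above about 58% in most replicates, limit read from the data, passing the limit was not always enough; inconclusive = exactly half the replicates above a set limit; inactive = most replicates below a set limit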;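 also: all wells also contain fluconazole at 8 µg/ml as a sub-toxic cotreatment; 0% = median of DMSO wells and 100% = median of geldanamycin control wells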
PolyA inh = yeast polyadenylation inhibition; S. cerevisiae SKY197-pL101 polyadenylation reporter, beta-gal luminescence; efflux-impaired pdr1/pdr3 knockout yeast; score 100 = 6 SD above DMSO; activity score, % at 12 µM; actives 0.02% (n = 300,000); AID 1875;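 active = lowest replicate activity score at least 50, where 100 means six control SD above control mean; inconclusive = lowest score under 50 but half or more replicates reach 50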;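 also: yeast exposed to compound for 9 h at 30 °C; higher score means more reporter readthrough which indicates perturbed polyadenylation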
* = called active by the depositor; ? = inconclusive; nt = not tested or not shown. The full list was thinned out, with hits kept by preference.

SMILES | NALP1 inh | T cruzi repl | NALP3 yeast inh | L major viab | Calb FLC | PolyA inh
O=C(N/N=C\c1ccc(Cl)s1)c1ccc(Cn2cccn2)o1 | 18 | -15 | 3 | 5 | 2 | -8
O=C(CSc1ccc2ccccc2c1)Nc1ncccn1 | 22 | 0 | -16 | 9 | -10 | 7
COc1ccc(C2c3ccc4ccccc4c3Oc3ncn(CCO)c(=N)c32)cc1 (stereo not given) | 20 | 5 | 5 | nt | 27 | 7
CC(=O)c1ccc(OCCCC(=O)Nc2cccc(S(=O)(=O)N(C)C)c2)cc1 | 20 | 8 | 18 | 58* | -9 | -2
CCc1ccc(C(=O)Cn2ncc(Cl)c(Cl)c2=O)cc1 | -20 | 60* | -13 | 28 | 21 | -10
COc1ccc(C(=O)NC(=S)NC(C)(C)C)cc1Br | 9 | 3 | 35 | -2 | 3 | 8
Cc1ccc(CCNC(=O)CS(=O)Cc2nc(-c3ccccc3Cl)oc2C)cc1 (stereo not given) | 18 | 0 | 7 | nt | 1 | 2
Cc1sc(NC(=O)c2ccco2)c(C(c2ccccc2)N2CCC(C)CC2)c1C (stereo not given) | -2 | 72* | 2 | 37 | 23 | 1
COc1ccccc1Nc1nc(NCC2CCCO2)c2ccccc2n1 (stereo not given) | 26 | 64* | 32 | 100* | -4 | 3
Cc1sc2ncnc(NCCCn3ccnc3)c2c1C | 12 | -17 | -6 | 55* | 0 | 9
COc1ccc(-c2ccc(/C=N/NC(=O)c3cccnc3)o2)c([N+](=O)[O-])c1 | 13 | 8 | nt | 75* | -2 | -7
COc1ccc(-c2nn(-c3ccccc3)cc2/C=C/C(=O)N2CCN(c3ccccn3)CC2)cc1 | -9 | 55* | 11 | 21 | 20 | -11
O=C(NCc1cccnc1)c1ccc(-c2cc(Cl)ccc2Cl)o1 | 14 | 56* | 17 | -2 | 8 | 13
Cn1cc(Br)c(C(=O)NNC(=O)c2ccc(Cl)cc2)n1 | 23 | 0 | 8 | 52* | -1 | 9
Cc1cccc2sc(N(CCN(C)C)C(=O)/C=C/c3cccs3)nc12 | 54* | 22 | 39 | 19 | 16 | -7
CC(=O)Nc1cc(C(=O)NCc2ccco2)ccc1Sc1ccc(Cl)cc1 | 42 | 3 | 0 | 92* | -3 | 3
CC(=O)Cn1ncc(N2CCCCC2)c(Cl)c1=O | 0 | -18 | -14 | 0 | -5 | 13
Cc1cccc(NS(=O)(=O)c2ccc(C)c(C(=O)N(C)C3CCN(C)CC3)c2)c1 | nt | nt | 15 | nt | nt | nt
C#CCOc1ccc(/C=N/O)cc1Cl | 2 | -7 | -30 | 55* | -3 | 2
Cc1nc(SCC(=O)NC2CCS(=O)(=O)C2)c2c3c(sc2n1)CCCC3 (stereo not given) | nt | nt | 12 | nt | nt | nt
Cc1ccc(SCC(=O)N2N=CCC2c2ccccc2)cc1 (stereo not given) | -7 | 5 | -54 | 84* | -9 | 14
CC(=O)Nc1cc(C(=O)NCc2ccco2)ccc1Sc1ccc(F)cc1 | 5 | 18 | 19 | 5 | 16 | -3
Cc1ccccc1NC(=S)NC(NC(=O)COc1ccccc1)C(Cl)(Cl)Cl (stereo not given) | 0 | 9 | -2 | 48 | 2 | 4
O=C(NC(=S)Nc1ccc(NC(=O)c2cccs2)cc1)c1ccco1 | nt | 8 | 17 | 32 | 2 | -4
N#Cc1cc([N+](=O)[O-])ccc1NCCN1CCOCC1 | 4 | -9 | 1 | -2 | 6 | 2
SMILES | NALP1 inh | T cruzi repl | NALP3 yeast inh | L major viab | Calb FLC | PolyA inh
CCN(CC)S(=O)(=O)c1cc(NC(=O)C(C)N(C)CC(=O)Nc2c(C)cccc2C)ccc1C (stereo not given) | 10 | 18 | -5 | 68* | 1 | 12
CCN(CC)N=Nc1ccc(S(=O)(=O)Nc2nc(C)cc(C)n2)cc1 | 13 | -7 | 9 | nt | -12 | 5
CC(=O)Nc1cc(C(=O)N(C)Cc2ccco2)ccc1Sc1ccc(Cl)cc1 | 23 | -3 | 9 | 0 | -4 | -14
O=C1/C(=C/c2ccccc2)CCCc2ccccc21 | 57* | -33 | 42 | 6 | -17 | -13
O=C(NCCN1CCOCC1)c1ccc2c(c1)N(Cc1ccccc1)C(=O)c1ccccc1S2 | 2 | 10 | -2 | nt | -7 | -4
O=c1[nH]c2cc(S(=O)(=O)CCO)ccc2o1 | 4 | -9 | 11 | nt | -7 | -4
CCOc1ccc(CNC(=S)N/N=C/c2ccncc2)cc1 | 20 | 18 | -9 | -2 | -12 | -2
O=C(O)c1ccc(NC(=S)NC(=O)c2ccc(-c3ccccc3)cc2)cc1 | 19 | -4 | 38 | -1 | 84* | 14
COc1ccc(C(=O)NCc2nnc(SCC(=O)NC3CCCCC3)o2)cc1 | 4 | 36 | 0 | nt | -3 | -20
CN(C(=O)/C=C/c1ccc([N+](=O)[O-])s1)c1ccccc1 | 7 | 54 | 44 | 98* | 23 | -7
O=c1oc2ccccc2cc1-c1nc2ccccc2o1 | 4 | -6 | 29 | 4 | -37 | nt
O=C(CCNC(=O)c1ccccc1Cl)Nc1ccc(Cl)c(C(F)(F)F)c1 | 5 | 8 | 6 | 51* | 17 | -2
O=[N+]([O-])c1ccc(/C=C/c2ccncc2)cc1 | 32 | 65* | nt | nt | 6 | ?
Cc1ccc(C)c2[nH]c(=O)c(CN(Cc3ccco3)C(=S)NCC3CCCO3)cc12 (stereo not given) | 2 | 0 | 15 | 59* | 14 | 3
CNC(=O)CSc1nnc(-c2ccncc2)n1Cc1ccccc1 | 9 | -3 | 18 | 2 | ? | 0
Cc1ccc(CNC(=O)C2CCCN(S(=O)(=O)c3c(C)noc3C)C2)cc1 (stereo not given) | 12 | 6 | 5 | -3 | -5 | -12
CN1CCC(=NNc2ncnc3sc4c(c23)CCCC4)CC1 | 3 | 22 | 6 | 8 | 38 | -14
COc1ccc(C(=O)C2CCCN(Cc3ccc(Sc4nncn4C)o3)C2)cc1F (stereo not given) | -11 | -3 | 8 | -2 | -1 | 10
O=C(c1ccc(Br)cc1)N1CCCC(c2nc(-c3cccs3)no2)C1 (stereo not given) | -10 | 12 | 23 | 67* | 39 | -9
Cc1ccc(S(=O)(=O)N(CC(=O)N2CCC(C)CC2)Cc2ccccc2F)cc1 | 14 | 35 | 17 | 82* | 0 | -11

Assay outcomes from PubChem.
